Activity calls are given as the source filed them. The calls are words filed in the database; no cut-off is given here.
Legend:
HEK-293T = test: Cytotoxicity against human 293T cells assessed as reduction in cell viability incubated for 72 hr by CCK8 assay; format: cell-based
Procedure, shortened: (§1)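 HCCC-9810, RBE and 293T cells exposed to probe at 0–100 µM for 72 h. Viable cells quantified by CCK-8 assay.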

Quadruplex DNA [1] = test: Binding affinity to human c-myc G-quadruplex DNA in Tris Hcl buffer assessed as increase in fluorescence intensity at 545 nm at 0 to 0.8 uM measured at pH 7.4 by fluorescence emission analysis; settings: dose microM 0-0.8
[2] = Cytotoxicity against human RBE cells assessed as reduction in cell viability incubated for 72 hr by CCK8 assay; format: cell-based; procedure, shortened: as §1
Quadruplex DNA [3] = test: Inhibition of hemin binding to human c-myc G4 quadruplex DNA by measuring peroxidase activity within 30 at 415 nm by G4/hemin peroxidase inhibition assay; format: nucleic-acid assay
Procedure, shortened: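 G4/hemin peroxidase assay in 10 mM Tris-HCl, 60 mM KCl, pH 7.4, with c-myc 0.4 µM, hemin 0.8 µM, ABTS²⁻ 0.18 mM and H₂O₂ 0.06 mM, across varied probe concentrations. Oxidized ABTS product followed by absorbance at 415 nm over 30 min.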

Quadruplex DNA [4] = test: Binding affinity to human c-myc G-quadruplex DNA in Tris Hcl buffer assessed as fluorescence lifetime of compound at 400 nm at pH 7.4 by fluorescence emission analysis (Rvb (absence of c-myc G-quadruplex DNA ) = 0.513 ns); format: nucleic-acid assay
Quadruplex DNA [5] = test: Binding affinity to human c-myc G-quadruplex DNA with TTG AGGG TGGGT AATGGGT GGGT AAA flanking loops assessed as relative fluorescence intensity at 1 uM measured at pH 7.4 by fluorescent titration; format: nucleic-acid assay
Quadruplex DNA [6] = test: Binding affinity to human c-myc G-quadruplex DNA with 22-aminopurine substitution assessed as fluorescence intensity; format: nucleic-acid assay
Procedure, shortened: (§2)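 2-aminopurine-labelled c-myc G-quadruplex DNA held at 2 µM in 10 mM Tris-HCl, pH 7.4, 60 mM KCl. Probe or hemin added gradually, and 2-Ap fluorescence intensity monitored.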

Quadruplex DNA [7] = test: Binding affinity to human c-myc G-quadruplex DNA with TTG AATGGG TGGGT AGGGT GGGT AAA flanking loops assessed as relative fluorescence intensity at 1 uM measured at pH 7.4 by fluorescent titration; format: nucleic-acid assay
Quadruplex DNA [8] = test: Binding affinity to human c-myc G-quadruplex DNA with 22-aminopurine substitution assessed as fluorescence intensity in presence of hemin; format: nucleic-acid assay; procedure, shortened: as §2
Quadruplex DNA [9] = test: Competitive binding affinity to human c-myc G-quadruplex DNA assessed as increase in fluorescence in presence of ssDNA and dsDNA at 1 uM by fluorescence titration analysis; format: nucleic-acid assay
Procedure, shortened: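 Competition titration: probe at 1 µM with 20 µM ds26 duplex DNA, then stepwise addition of c-myc G-quadruplex DNA, in 10 mM Tris-HCl, 60 mM KCl, pH 7.4. Read-out was fluorescence emission.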

Quadruplex DNA [10] = test: Binding affinity to human c-myc G-quadruplex DNA with 13-aminopurine substitution assessed as fluorescence intensity in presence of hemin; format: nucleic-acid assay; procedure, shortened: as §2
Quadruplex DNA [11] = test: Binding affinity to human c-myc G-quadruplex DNA with 4-aminopurine substitution assessed as fluorescence intensity in presence of hemin; format: nucleic-acid assay; procedure, shortened: as §2
Quadruplex DNA [12] = test: Effect on topology of human c-myc G-quadruplex DNA assessed as change in conformation at 265 nm by circular dichroism spectroscopy
Quadruplex DNA [13] = test: Binding affinity to human c-myc G-quadruplex DNA uM by circular dichroism spectroscopy; format: nucleic-acid assay
Procedure, shortened: (§3)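 CD titration of c-myc G-quadruplex DNA (5 µM) with 0–2 equivalents of probe, in 10 mM Tris-HCl, 60 mM KCl, pH 7.4.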

Quadruplex DNA [14] = test: Binding affinity to G-quadruplex DNA in human HCCC9810 cells increase in fluorescence intensity in cytoplasm at 20 uM by confocal fluorescence microscopy; format: cell-based
Procedure, shortened: (§4)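 Live HCCC-9810 cells stained 0.5 h with probe at 20 µM together with DAPI (5 mg/mL) as nuclear counterstain. Imaged by confocal fluorescence microscopy. Intracellular location is assigned from co-staining with DAPI, and uptake is judged from fluorescence intensity within the cells.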

Quadruplex DNA [15] = test: Binding affinity to human c-myc G-quadruplex DNA with TTG AGGG TAAGGGT AGGGT GGGT AAA flanking loops assessed as relative fluorescence intensity at 1 uM measured at pH 7.4 by fluorescent titration; format: nucleic-acid assay
Quadruplex DNA [16] = test: Binding affinity to human c-myc G-quadruplex DNA with TTG AGGG TGGGT AGGGT GGGT AAATA flanking loops assessed as relative fluorescence intensity at 1 uM measured at pH 7.4 by fluorescent titration; format: nucleic-acid assay
Quadruplex DNA [17] = test: Induction of stabilization of human c-myc G-quadruplex assessed inhibition of Taq polymerase mediated DNA polymerization at high concentration upto 20 uM by PCR-stop assay; format: nucleic-acid assay; settings: dose microM <=20
Procedure, shortened: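 PCR-stop assay. Probe (0–20 µM) was added to 1x PCR buffer containing 10 pmol c-myc template, 10 pmol c-myc rev primer, 0.2 mM dNTPs and 1.5 units Taq polymerase. Products were resolved on 15% non-denaturing polyacrylamide gels in 1× TBE. A mutant c-myc oligomer unable to fold served as control.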

Quadruplex DNA [18] = test: Effect on topology of human c-myc G-quadruplex DNA assessed as change in conformation at 245 nm at DNA to compound ratio of 1:1 by circular dichroism spectroscopy; format: nucleic-acid assay; procedure, shortened: as §3
Quadruplex DNA [19] = test: Binding affinity to human c-myc G-quadruplex DNA assessed as displacement of fluorescent labelled compound by measuring decrease in emission in presence of hemin by FID assay; format: nucleic-acid assay
[20] = Cytotoxicity against human HCCC9810 cells assessed as reduction in cell viability incubated for 72 hr by CCK8 assay; format: cell-based; settings: HCCC9810, 72 h; procedure, shortened: as §1
Quadruplex DNA [21] = test: Binding affinity to human c-myc G-quadruplex DNA with TTGA GGG T GGG TA GGG T GGG TAAA flanking loops assessed as relative fluorescence intensity at 1 uM measured at pH 7.4 by fluorescent titration; format: nucleic-acid assay
Quadruplex DNA [22] = test: Binding affinity to human c-myc G-quadruplex DNA with TTG AGGG TGGGT AGGGT GGGT flanking loops assessed as relative fluorescence intensity at 1 uM measured at pH 7.4 by fluorescent titration; format: nucleic-acid assay
Quadruplex DNA [23] = test: Binding affinity to human c-myc G-quadruplex DNA with TTG AGGG TGGGT AGGGT ATGGGT AAA flanking loops assessed as relative fluorescence intensity at 1 uM measured at pH 7.4 by fluorescent titration; format: nucleic-acid assay
Quadruplex DNA [24] = test: Binding affinity to G-quadruplex DNA in human HCCC9810 cells increase in fluorescence intensity at 20 uM by confocal fluorescence microscopy; format: cell-based; procedure, shortened: as §4
Quadruplex DNA [25] = test: Binding affinity to human c-myc G-quadruplex DNA assessed as increase in fluorescence in presence of c-myc at 1 uM by fluorescence titration analysis; format: nucleic-acid assay
Procedure, shortened: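 Probe at 1 µM in 10 mM Tris-HCl, 60 mM KCl, pH 7.4, titrated stepwise with c-myc G-quadruplex DNA (0–3 µM). Emission monitored near 545–547 nm, and F/F₀ of integral fluorescence fitted to an independent-site model. Linear range 0–0.8 µM DNA; detection limit from LOD = 3σ/k.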

Quadruplex DNA [26] = test: Binding affinity to human c-myc G-quadruplex DNA with AGGG TGGGT AGGGT GGGT AAA flanking loops assessed as relative fluorescence intensity at 1 uM measured at pH 7.4 by fluorescent titration; format: nucleic-acid assay
Quadruplex DNA [27] = test: Binding affinity to human c-myc G-quadruplex DNA with 4-aminopurine substitution assessed as fluorescence intensity; format: nucleic-acid assay; procedure, shortened: as §2
Quadruplex DNA [28] = test: Binding affinity to human c-myc G-quadruplex DNA assessed as increase in fluorescence in presence of BSA/HSA at 1 uM by fluorescence titration analysis; format: nucleic-acid assay
Procedure, shortened: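 Probe fluorescence followed with increasing BSA or HSA as interfering proteins, in the same Tris-HCl/KCl pH 7.4 titration system.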

Quadruplex DNA [29] = test: Binding affinity to human c-myc G-quadruplex DNA with 13-aminopurine substitution assessed as fluorescence intensity; format: nucleic-acid assay; procedure, shortened: as §2

## COCCOCCOCCn1c2ccccc2c2cc(/C=C/c3cccc[n+]3C)ccc21.[I-]
HEK-293T
  IC50: 40 µM
Quadruplex DNA [1]
  Activity: Active
[2]
  IC50: > 40 µM
Quadruplex DNA [3]
  Activity: inactive
Quadruplex DNA [4]
  Time: 3.87 nanoseconds
Quadruplex DNA [5]
  Flu intensity: 632
Quadruplex DNA [6]
  Activity: Active
Quadruplex DNA [7]
  Flu intensity: 702
Quadruplex DNA [8]
  Activity: inactive
Quadruplex DNA [9]
  Activity: Active
Quadruplex DNA [10]
  Activity: inactive
Quadruplex DNA [11]
  Activity: inactive
Quadruplex DNA [12]
  Activity: inactive
Quadruplex DNA [13]
  Activity: Active
Quadruplex DNA [14]
  Activity: Active
Quadruplex DNA [15]
  Flu intensity: 910
Quadruplex DNA [16]
  Flu intensity: 852
Quadruplex DNA [17]
  Activity: Active
Quadruplex DNA [18]
  Activity: inactive
Quadruplex DNA [19]
  Activity: inactive
[20]
  IC50: > 40 µM
Quadruplex DNA [21]
  Flu intensity: 695
Quadruplex DNA [22]
  Flu intensity: 861
Quadruplex DNA [23]
  Flu intensity: 570
Quadruplex DNA [24]
  Activity: Active
Quadruplex DNA [25]
  Activity: Active
Quadruplex DNA [26]
  Flu intensity: 846
Quadruplex DNA [27]
  Activity: Active
Quadruplex DNA [28]
  Activity: Active
Quadruplex DNA [29]
  Activity: Active

Source: ChEMBL document CHEMBL4725333, “Carbazole-based fluorescent probes for G-quadruplex DNA targeting with superior selectivity and low cytotoxicity” (Bioorg Med Chem, 2020)
